From ChEMBL document CHEMBL1125789, “Synthesis and selective class III antiarrhythmic activity of novel N-heteroaralkyl-substituted 1-(aryloxy)-2-propanolamine and related propylamine derivatives” (J Med Chem, 1991)

How the values were obtained:
Canis familiaris [1] = assay: Atrial effective refractory period by the compound in open chest anesthetized dog, after iv administration at a dose of 5.0 mg/kg.; format: functional, Canis lupus familiaris, Cardiac atrium; set-up: unit not given here
Procedure, shortened: (§1)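 Open-chest mongrel dogs under sodium pentobarbital anesthesia (30 mg/kg iv plus 5 mg/kg per h), paced at basic cycle length 300 ms. Atrial effective refractory period was determined by electrical stimulation before and after iv or intraduodenal compound and reported as change from control.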

Canis familiaris [2] = assay: Mean arterial pressure by the compound in open chest anesthetized dog, after iv administration at a dose of 5.0 mg/kg.; format: functional, Canis lupus familiaris, Artery; set-up: unit not given here
Procedure, shortened: (§2)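 Hemodynamics (heart rate, mean arterial pressure) recorded in pentobarbital-anesthetized (30 mg/kg iv, 5 mg/kg per h maintenance) open-chest mongrel dogs during the refractoriness study at BCL 300 ms. Readings were taken before and after iv or intraduodenal compound and expressed as change from control.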

Canis familiaris [3] = assay: Mean arterial pressure by the compound in open chest anesthetized dog, after iv administration at a dose of 2.5 mg/kg.; format: functional, Canis lupus familiaris, Artery; procedure, shortened: as §2
Canis familiaris [4] = species on record: Canis familiaris; assay: repolarization to reach -60mV, in canine Purkinje Fibers at a concentration of 300 uM at 1000 ms (simulating normal heart rate); format: functional, Canis lupus familiaris, Purkinje fiber
Procedure, shortened: (§3)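 Purkinje fiber bundles were stimulated with square-wave current pulses of 2.0 ms at twice threshold and equilibrated for at least 1 h, or until action potential parameters were steady. Each concentration was superfused for 45-60 min to reach steady state. Action potentials were recorded at four to six sites per fiber, under control and after drug.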

Canis familiaris [5] = species on record: Canis familiaris; assay: Maximum rate of rise of the upstroke of transmembrane potential, in canine Purkinje Fibers at a concentration of 30 uM at 1000 ms (simulating normal heart rate); format: functional; conditions: Canis lupus familiaris, Purkinje fiber
Procedure, shortened: (§4)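 Isolated canine Purkinje fiber bundles were driven by square-wave pulses 2.0 ms long at 2× threshold and equilibrated ≥1 h to steady state. Each concentration was superfused 45–60 min before recording, and action potentials were sampled at 4–6 sites per fiber in control and after drug, giving Vmax and APD to −60 mV.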

Canis familiaris [6] = assay: Ventricular effective refractory period by the compound in open chest anesthetized dog, after iv administration at a dose of 10.0 mg/kg.; format: functional, Canis lupus familiaris, Heart
Canis familiaris [7] = assay: Ventricular effective refractory period by the compound in open chest anesthetized dog, after iv administration at a dose of 2.5 mg/kg.; format: functional, Canis lupus familiaris, Heart
Canis familiaris [8] = assay: Ventricular conduction time by the compound in open chest anesthetized dog, after iv administration at a dose of 2.5 mg/kg.; format: functional, Canis lupus familiaris, Heart
Procedure, shortened: (§5)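 Mongrel dogs were anesthetized with sodium pentobarbital (30 mg/kg iv, then 5 mg/kg per h), the chest opened, and the heart paced at BCL 300 ms. Compound was given iv or intraduodenally. Ventricular conduction time was taken as the interval between electrograms at the proximal and distal sites of the recording electrode array. 2-5 dogs per dose.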

Canis familiaris [9] = assay: Heart beat by the compound in open chest anesthetized dog, after iv administration at a dose of 10.0 mg/kg.; format: functional, Canis lupus familiaris; procedure, shortened: as §2
Canis familiaris [10] = assay: Mean arterial pressure by the compound in open chest anesthetized dog, after iv administration at a dose of 10.0 mg/kg.; format: functional, Canis lupus familiaris, Artery; procedure, shortened: as §2
Canis familiaris [11] = species on record: Canis familiaris; assay: Maximum rate of rise of the upstroke of transmembrane potential, in canine Purkinje Fibers at a concentration of 30 uM at 300 ms (simulating tachycardia); format: functional; conditions: Canis lupus familiaris, Purkinje fiber; procedure, shortened: as §4
Canis familiaris [12] = species on record: Canis familiaris; assay: Repolarization to reach -60mV, in canine Purkinje Fibers at a concentration of 300 uM at 300 ms (simulating tachycardia); format: functional, Canis lupus familiaris, Purkinje fiber; procedure, shortened: as §3
Canis familiaris [13] = assay: Ventricular effective refractory period by the compound in open chest anesthetized dog, after iv administration at a dose of 5.0 mg/kg.; format: functional, Canis lupus familiaris, Heart; set-up: unit not given here
Canis familiaris [14] = species on record: Canis familiaris; assay: repolarization to reach -60mV, in canine Purkinje Fibers at a concentration of 30 uM at 1000 ms (simulating normal heart rate); format: functional, Canis lupus familiaris, Purkinje fiber; procedure, shortened: as §3
Canis familiaris [15] = species on record: Canis familiaris; assay: Maximum rate of rise of the upstroke of transmembrane potential, in canine Purkinje Fibers at a concentration of 300 uM at 300 ms (simulating tachycardia); format: functional; conditions: Canis lupus familiaris, Purkinje fiber; procedure, shortened: as §4
Canis familiaris [16] = species on record: Canis familiaris; assay: Repolarization to reach -60mV, in canine Purkinje Fibers at a concentration of 30 uM at 300 ms (simulating tachycardia); format: functional, Canis lupus familiaris, Purkinje fiber; procedure, shortened: as §3
Canis familiaris [17] = assay: Atrial conduction time by the compound in open chest anesthetized dog, after iv administration at a dose of 10.0 mg/kg.; format: functional, Canis lupus familiaris, Cardiac atrium
Procedure, shortened: (§6)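 Mongrel dogs anesthetized with sodium pentobarbital (30 mg/kg iv, then 5 mg/kg per h), chest opened, paced at BCL 300 ms. Atrial conduction time was taken as the interval between electrograms recorded at the proximal and distal sites of the atrial recording electrode array, before and after iv or intraduodenal dosing. Values are changes from control.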

Canis familiaris [18] = assay: Heart beat by the compound in open chest anesthetized dog, after iv administration at a dose of 5.0 mg/kg.; format: functional, Canis lupus familiaris; set-up: unit not given here; procedure, shortened: as §2
Canis familiaris [19] = assay: Ventricular conduction time by the compound in open chest anesthetized dog, after iv administration at a dose of 5.0 mg/kg.; format: functional, Canis lupus familiaris, Heart; set-up: unit not given here; procedure, shortened: as §5
Canis familiaris [20] = species on record: Canis familiaris; assay: Maximum rate of rise of the upstroke of transmembrane potential, in canine Purkinje Fibers at a concentration of 300 uM at 1000 ms (simulating normal heart rate); format: functional; conditions: Canis lupus familiaris, Purkinje fiber; procedure, shortened: as §4
Canis familiaris [21] = assay: Atrial effective refractory period by the compound in open chest anesthetized dog, after iv administration at a dose of 10.0 mg/kg.; format: functional, Canis lupus familiaris, Cardiac atrium; procedure, shortened: as §1
Canis familiaris [22] = assay: Heart beat by the compound in open chest anesthetized dog, after iv administration at a dose of 2.5 mg/kg.; format: functional, Canis lupus familiaris; procedure, shortened: as §2
Canis familiaris [23] = assay: Atrial conduction time by the compound in open chest anesthetized dog, after iv administration at a dose of 2.5 mg/kg.; format: functional, Canis lupus familiaris, Cardiac atrium; procedure, shortened: as §6
Canis familiaris [24] = assay: Atrial effective refractory period by the compound in open chest anesthetized dog, after iv administration at a dose of 2.5 mg/kg.; format: functional, Canis lupus familiaris, Cardiac atrium; procedure, shortened: as §1
Canis familiaris [25] = assay: Ventricular conduction time by the compound in open chest anesthetized dog, after iv administration at a dose of 10.0 mg/kg.; format: functional, Canis lupus familiaris, Heart; procedure, shortened: as §5
Canis familiaris [26] = assay: Atrial conduction time by the compound in open chest anesthetized dog, after iv administration at a dose of 5.0 mg/kg.; format: functional, Canis lupus familiaris, Cardiac atrium; set-up: unit not given here; procedure, shortened: as §6

Compound: CC(C)NCC(O)c1ccc(NS(C)(=O)=O)cc1 (racemic) [SOTALOL]
- AERP (Canis familiaris [1]): 57
- MBP (Canis familiaris [2]): -17
- MBP (Canis familiaris [3]): -16
- APD (Canis familiaris [4]): 86%
- Vmax (Canis familiaris [5]): 2
- VERP (Canis familiaris [6]): 30
- VERP (Canis familiaris [7]): 19
- VCT (Canis familiaris [8]): -1
- HR (Canis familiaris [9]): -39
- MBP (Canis familiaris [10]): -29
- Vmax (Canis familiaris [11]): -12
- APD (Canis familiaris [12]): 36%
- VERP (Canis familiaris [13]): 25
- APD (Canis familiaris [14]): 56%
- Vmax (Canis familiaris [15]): -20
- APD (Canis familiaris [16]): 18%
- ACT (Canis familiaris [17]): -4
- HR (Canis familiaris [18]): -28
- VCT (Canis familiaris [19]): -1
- Vmax (Canis familiaris [20]): -10
- AERP (Canis familiaris [21]): 68
- HR (Canis familiaris [22]): -27
- ACT (Canis familiaris [23]): -5
- AERP (Canis familiaris [24]): 42
- VCT (Canis familiaris [25]): -4
- ACT (Canis familiaris [26]): -7
